Test system: MS2 coat protein
Assay: apparent Kd, MS2 coat protein; higher = weaker binding; RNA-MaP array; FMN 200 µM where present
Summary of the method: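 The apparent Kd comes from binding curves fitted cluster by cluster, filtered, and summarised as a median. Those curves followed SNAP-549-labelled MS2 coat protein from 0.7 or 1.5 nM, doubling to 3 µM, on Illumina sequencing-chip clusters where stalled E. coli RNA polymerase had transcribed the designs, without and then with constant ligand. The buffer was 100 mM Tris-HCl pH 7.5, 80 mM KCl, 4 mM MgCl2, BSA, DTT, yeast tRNA and Tween-20, and green signal was normalised to red-channel RNA signal and control-cluster median Fmax.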

[1] = designed as: OFF switch for flavin mononucleotide, no ligand
[2] = ligand present: flavin mononucleotide, designed as: OFF switch for flavin mononucleotide
[3] = designed as: ON switch for flavin mononucleotide, no ligand
[4] = ligand present: flavin mononucleotide, designed as: ON switch for flavin mononucleotide

| Sequence | apparent Kd [1] [nM] | apparent Kd [2] [nM] | apparent Kd [3] [nM] | apparent Kd [4] [nM] |
| --- | --- | --- | --- | --- |
| UUAUGUGUCGUAGGAUAUCAUUAGAUUUGUAAUUUAAUUGUAAUUUACAUAUGAGAAGGACGUAUACAUGAGGAUCACCCAUGU | 25.5 | 35.9 |  |  |
| GCGUAUAUAAGAUUUAUUAAACAGUCAGAAGGUGAUAAUACGACAUGAGGAUCACCCAUGUAAUUCAAGGAUAUGAUCAUACGC |  |  | 98.5 | 27.2 |
| UUUUACCGAGGAUAUACAUUUUUUUUAUUAUCCUCAUUAUUACAUGAGGAUCACCCAUGUAGAAGGCGGAUUUU | 52.9 | 112 |  |  |
| GCGUGAAAUGUAGGAUAUGACACAGGAAACUGGUCAGAAGGACAUGAGGAUCACCCAUGUAAAAUGUUCAAGAAUAACACAUGC | 30.3 | 87 |  |  |
| AAUAUACAUGAGGAUCACCCAUGUUAGGUGGGACUAGGAUAUCAGAGUACAUUAUGAACAUGAGAAGGAGUCUCAG |  |  | 66.2 | 24.2 |
| GCCUUAUCGGUCAGGAUAUACACCCGUCACUCCUUGUAGAAGGGACAUGAGGAUCACCCAUGUACAUUACAUUG | 31.3 | 28.1 |  |  |
| AAAGAAGCACUUGGAACCGGACAAUGAGAAGGCCACGCACAUGAGGAUCACCCAUGUAAAGCUAUGGAGGAUAUCAUGAUGGAU |  |  | 46.4 | 6.73 |
| CACGUCCACACAGGAUAUGCUGGACUUUGUCCAGCAGAAGGGUGACAACAUGAGGAUCACCCAUGUAGGACGUGUAUAUUUAAU |  |  | 1040 | 196 |
| ACAUGAGGAUCACCCAUGUUGACAUAGGAUAUACAACAAUAGUUACAAUCAUGUACUAUUUGAUAGUAGAAGGAUGGAACAUGA | 15.2 | 25.8 |  |  |
| GAUUACAAGUAAGGAUAUGUAUAUGAAACAUAUACAGAAGGUACAUGAGGAUCACCCAUGUUCUUGCAAAGCGAAUAUGUAAUC | 17.3 | 21 |  |  |
| GACAUACAUGAGGAUCACCCAUGUACAAACGUACAAGGAUAUGUGUGGAAACCGUACUAUACAGAAGGUGUUUGUC |  |  | 47.6 | 41.5 |
| GUCAGCUCGUGAGGAUAUACAACACUGCGUCGGCAGUGUAUUAAGAUCACAUGAGGAUCACCCAUGUAGAAGGCACGAGCUGAU | 13.4 | 223 |  |  |
| UCGUGUUAUACAGGAUAUGUUUAGGUUUAUUCAUUCAGUUAUUAAUUUAUGACAGAAGGGUAUACAUGAGGAUCACCCAUGUCA | 761 | 306 |  |  |
| GUUUUACAUGAGGAUCACCCAUGUGAGGAUAUAUUGUUAUUUUUAAUAUUUUUUAGUGGUAGAAGGCGCGUGAU | 31.4 | 26 |  |  |
| AUAAGCUCGUCAGGAUAUACGUCACUGCGUCAGCAGUGUGGUAAGAUCACAUGAGGAUCACCCAUGUAGAAGGGACGAGCUGAU | 14.7 | 266 |  |  |
| AAGAUGCGGGUAGGAUAUGGAGAGAAAGAAAGACCAGAAGGACUGGUCACACAACAUGAGGAUCACCCAUGUGUGUGUUGCGAA | 11.8 | 8.91 |  |  |
| CUCCGGCGUGUAGGAUAUGGAUCCGAUUAGGAUCCAGAAGGACAUGAGGAUCACCCAUGUACAUGUAAACAGUCAUCACCGGAA | 7.61 | 18.8 |  |  |
| AGUCGGAGCAGAGGAUAUACAUGAGGAUCACCCAUGUAAUAAAGUGAAGCCUGGUAACAGGCAAUGUAGAAGGCUGCUCCGACA | 11.3 | 77.7 |  |  |
| GCAUUGUAAGGAUAUACGUGCAAAGUUUUCGCUGUAAGUCGACAUGAGGAUCACCCAUGUAGAAGGUAUAUGGU | 24 | 24.1 |  |  |
| UUGUUGUCAGGAUAUCGUUAAUUUAAUUGUUUGUAUUAGUUCGAGAAGGGACAUGAGGAUCACCCAUGUUUUUU | 25.6 | 51.5 |  |  |
| ACAUGAGGAUCACCCAUGUUUGCAUAGGAUAUUGAGGAUUAGGGAUGUUUUUUUGGAUUUGCCCACAAGAAGGAUGUAUGUUUU |  |  | 8.56 | 7.96 |
| GUGGUAUUCGUAGGAUAUCCGUCGCCACCGUGUGGAGAAGGACGAACAUGAGGAUCACCCAUGUAUCAUGGUGUGGACGCUGUC | 92.1 | 86.6 |  |  |
| GUAGAACAUGAGGAUCACCCAUGUGAAGACGCAUGAGGAUAUGUCCGUACCUAGCAUACGAUAGAAGGCAUGGUAC |  |  | 69.2 | 88.2 |
| UAUGGUAAAGUCAGGAUAUACGUACGUCGUUCUAGGUAGAAGGGACAUGAGGAUCACCCAUGUAUGAUAGUGUU | 46.5 | 42.8 |  |  |
| UUGUUAGGGAGAGGAUAUUGACAUGAGGAUCACCCAUGUAUUUGGGAGUGUUUACUGAAUUCUUACGAGAAGGCUUACGAAAUU | 329 | 246 |  |  |
| ACAUGAGGAUCACCCAUGUAUUACAUGGUUAUGUUUAUUAACAGAAGGCGAAAUUACCACUUGAUCGAGGAUAUGUAUUCAAUU | 73 | 59.7 |  |  |
| UUGGACGUCGAAGGAUAUGUAGGAUAUUCCUACAUGAGGAUCACCCAUGUUGACAUGGAAGAAGGACAGAAGGACGAUGUCCAU |  |  | 479 | 6.78 |
| UUAUUUUUACAGAAGGUUUAAUACUAUGUAUGAGAAGGAUAUGUAACAUGAGGAUCACCCAUGUUUUAUUUAUAUGAGGUUCGU | 13.8 | 12.5 |  |  |

| Sequence | apparent Kd [1] [nM] | apparent Kd [2] [nM] | apparent Kd [3] [nM] | apparent Kd [4] [nM] |
| --- | --- | --- | --- | --- |
| ACGCUUUGGGAGAAGGUACGUUAAAUUUUUUCCACAUGAGGAUCACCCAUGUAAGGAUAUCCCAUCGUUAAAUAGUCUUCAGCA | 9.45 | 9.02 |  |  |
| UUAUGUAUUGUAGGAUAUCACAAGUUAUGUAUUAUAAUUGUAAUUUUGUAAUGAGAAGGACAUAUACAUGAGGAUCACCCAUGU | 18.9 | 14.9 |  |  |
| AUCUUGUCAGGAUAUGACUACAUAAAAAAAAAAAAAUGUAGUCAGAAGGGACAUGAGGAUCACCCAUGUACUAA | 34.9 | 54.1 |  |  |
| ACAAAAGUUGAUCCUCGCUACAUGAGGAUCACCCAUGUAAUGGAGGAUAUGCAGCAACAAAACUCGCAGAAGGCCAUUUGCUGG | 52.5 | 30.5 |  |  |
| UGUAUGGACAGAGGAUAUACCGAUAGGAUCUACUAUCGAAGAAUCCUCACAUGAGGAUCACCCAUGUAGAAGGCUGUCCAUACU | 41.3 | 665 |  |  |
| ACAUGGAAGUAGAAGGGUAAUACUUUAGAAUGUACCAUUAGAUGAUGUUAUACAGGAUAUGCUAACAUGAGGAUCACCCAUGUG | 25.6 | 19.8 |  |  |
| GACGCGCUCACAGGAUAUAGAUCCUCAGUGGCUCUAGAAGGGUGAACGUGCCCGAACGGGACAUGAGGAUCACCCAUGUAAUAA |  |  | 34.9 | 13.2 |
| GGGUACAGUGAGAAGGUCUGCGGAUUCCUUAACAUGAGGAUCACCCAUGUAGAAGGAUAUCACAGGUAAAGGUCGUCUAACGAU | 5.49 | 6.82 |  |  |
| ACUUAAAUACCCAAAAGUCGGGCGGAGGAUAUGGAGCUUCCACCACAUGAGGAUCACCCAUGUCUUCAGAAGGCCGCCCUUGGG |  |  | 89.6 | 8.79 |
| ACAUACAUUCGAGGAUAUCGGUGAUUAAUUUUACGAGAAGGCGAUUUAAGGCAUAAUGCUUUAGACAUGAGGAUCACCCAUGUA |  |  | 72.9 | 34.4 |
| UUAUUUUAAUGAGGAUAUAUACAACAUGAGGAUCACCCAUGUACCCAUGUAGUAGAAGGCAUAAUUUUUGAUAAUAACAUAACU |  |  | 49.5 | 31.6 |
| GUAACAUGAGGAUCACCCAUGUAUAGAACACUCAAUAGAUCUGAGGAUAUAGUGGAAUUUACACACUAGAAGGCAGUGGGUGCA |  |  | 75.3 | 33.6 |
| UAUAUAUAGGCAGGAUAUACAUGAAUAUAUAUAAUAUAAUAUAAUAUAACAUGAGGAUCACCCAUGUAGAAGGGCCAAUAUAUA | 56.2 | 117 |  |  |
| GGUCCGUAACAGAAGGCCGUAACUGGUAGUGGCGGAGGAUAUGUGGGCGGCCCUUGACAACAUGAGGAUCACCCAUGUAUGUAA |  |  | 335 | 20.3 |
| AGCUGGUUAGGAUAUACAUGAGGAUCACCCAUGUUAAAAAAAAAAAAAAGAUUAAAGUGUAGAAGGGAUUAGUA | 40.4 | 37.1 |  |  |
| UUUGAGUUCCGAGACCGCGGGUUCACAGAAGGCAUUAUUACAUGAGGAUCACCCAUGUGGGUACAUGAGGAUAUGUGAUAUGCG |  |  | 20.5 | 6.99 |
| GAAUAUUCGUUGAACAUGAGGAUCACCCAUGUAACUUGACAUGAGGAUAUGGAUUCUAAUUGGAUCCAGAAGGUAUGAAUAUUC |  |  |  | 91.8 |
| AAAAAACAUGAGGAUCACCCAUGUGAGGAUAUCACUAGUCAGUCCUCGGAGUGAGUACUGAGAAGGCACAUAAA | 68.1 | 44.9 |  |  |
| GACAUGAGGAUCACCCAUGUCCUUCCAGAAGGCUGGCGCGCGAAACCUAAAUCAGUUCCGCGCACAGAGGAUAUGGGCAGUUGG |  |  | 72.2 | 15.9 |
| ACUGCAUAGGCAGGAUAUGCAAUAAUUCGAAUAAAAUAUAACGAAUUAACAUGAGGAUCACCCAUGUAGAAGGGCCUGUGCAGU | 6.46 | 5.46 |  |  |
| AACCUACAUGAGGAUCACCCAUGUAAGGAUAUGGCAUGAUUUGCGUCAGCCCGUUAAGUUAGAAGGUGCGUCGG | 14.8 | 16 |  |  |
| UGGAAACAUGAGGAUCACCCAUGUAAAAGGUGGUCAGGAUAUGCGAAAAGAAAAAGAAAAGUAGAAGGGACAAGAA |  |  | 459 | 1200 |
| CCGGAUACGGGUAGCUGACAUGAGGAUCACCCAUGUGAAUCUGAGGAUAUGGAUCCUAAUUGGAUCCAGAAGGCAGUCAGCUAC |  |  | 618 | 61.5 |
| AAAAGACAUGAGGAUCACCCAUGUCAAGACGUGGGAGGAUAUGCAUGGAAAACAUGCUGUGCAGAAGGCCCGUGUC |  |  | 25.6 | 17.9 |
| CCACGAGACUAAGGAUAUGGAGUGUCAACAUAAAACAUGAGGAUCACCCAUGUAAAGAGUACAAUUCAGAAGGUAGAGACGUGG |  |  | 21.9 | 21.5 |
| CCCAGUUAUCUAGGAUAUUGUACAUGAGGAUCACCCAUGUAAUAAAUGAGGAUUUCGGGUGUCUACAAGAAGGAGAGGAUAGGC | 28.6 | 26.1 |  |  |
| AAUUUACAGCUAGGAUAUACAUGAGGAUCACCCAUGUAAUGAUAGGAUCUUAUGAUCGUAUCAGUGUAGAAGGAGCAAAUAAGA | 9.39 | 8.81 |  |  |
